Test results as given in ChEMBL document CHEMBL2440021, “Discovery of β2 Adrenergic Receptor Ligands Using Biosensor Fragment Screening of Tagged Wild-Type Receptor” (ACS Med Chem Lett, 2013).
pKd: −log10 of the molar value. Activity calls are given as the source filed them. The calls are words filed in the database; no cut-off is given here.

Key:
[1] = biological target: T1, Beta-2 adrenergic receptor (Homo sapiens, UniProt P07550); assay: Binding affinity to N-terminal FLAG-tagged C-terminal His-10-tagged human beta2 adrenoceptor expressed in insect Sf9 cells by surface plasmon resonance analysis in presence of maltose neopentyl glycol; conditions: for pKd: read-out: Kd
Procedure, shortened: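 Same NTA chip capture of His-10-tagged purified receptor as the primary SPR screen, but the binding run was done in MNG detergent. KD by SPR.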
Target sequence in this assay (P07550 whole entry): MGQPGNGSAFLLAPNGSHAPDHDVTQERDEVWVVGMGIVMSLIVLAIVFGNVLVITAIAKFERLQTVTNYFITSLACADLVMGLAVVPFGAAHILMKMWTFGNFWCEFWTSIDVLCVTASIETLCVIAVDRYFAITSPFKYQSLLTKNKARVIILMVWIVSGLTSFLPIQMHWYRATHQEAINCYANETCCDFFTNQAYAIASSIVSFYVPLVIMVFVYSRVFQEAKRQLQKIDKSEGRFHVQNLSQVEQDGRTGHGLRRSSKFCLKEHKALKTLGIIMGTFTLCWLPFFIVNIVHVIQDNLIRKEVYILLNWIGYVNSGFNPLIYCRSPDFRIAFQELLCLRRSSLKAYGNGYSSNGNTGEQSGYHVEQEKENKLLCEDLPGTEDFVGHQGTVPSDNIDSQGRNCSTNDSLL

[2] = biological target: Vasopressin V2 receptor (Homo sapiens) (UniProt P30518); assay: Antagonist activity at AVPR2 (unknown origin) assessed as inhibition of [Arg8]-Vasopressin induced beta arrestin recruitment at 10 uM; assay type: functional
[3] = biological target: Vasopressin V2 receptor (Homo sapiens) (UniProt P30518); assay: Antagonist activity at AVPR2 (unknown origin) assessed as inhibition of [Arg8]-Vasopressin induced cAMP production at 10 to 100 uM; assay type: functional
[4] = biological target: Vasopressin V2 receptor (Homo sapiens) (UniProt P30518); assay: Agonist activity at AVPR2 (unknown origin) assessed as stimulation of beta arrestin recruitment; assay type: functional
[5] = biological target: Vasopressin V2 receptor (Homo sapiens) (UniProt P30518); assay: Agonist activity at AVPR2 (unknown origin) assessed as stimulation of cAMP production; assay type: functional
[6] = biological target: T1, Beta-2 adrenergic receptor; assay: Antagonist activity at human beta2 adrenoceptor containing C-terminus of V2 vasopressin receptor expressed in HEK293 cells assessed as inhibition of isoproterenol-induced beta arrestin recruitment at 10 uM after 15 to 18 hrs by luciferase reporter gene assay; assay type: functional, cell-based
Target sequence in this assay (P07550 whole entry, looked up): as the sequence (P07550 whole entry) above

[7] = biological target: T1, Beta-2 adrenergic receptor; assay: Antagonist activity at human beta2 adrenoceptor expressed in HEK293 cells assessed as inhibition of isoproterenol-induced cAMP production at 10 uM after 5 mins by luciferase reporter gene assay; assay type: functional, cell-based
Target sequence in this assay (P07550 whole entry, looked up): as the sequence (P07550 whole entry) above

[8] = biological target: T1, Beta-2 adrenergic receptor; assay: Agonist activity at human beta2 adrenoceptor containing C-terminus of V2 vasopressin receptor expressed in HEK293 cells assessed as stimulation of beta arrestin recruitment after 15 to 18 hrs by luciferase reporter gene assay; assay type: functional, cell-based
Target sequence in this assay (P07550 whole entry, looked up): as the sequence (P07550 whole entry) above

[9] = biological target: T1, Beta-2 adrenergic receptor; assay: Agonist activity at human beta2 adrenoceptor expressed in HEK293 cells assessed as stimulation of cAMP production after 5 mins by luciferase reporter gene assay; assay type: functional, cell-based
Target sequence in this assay (P07550 whole entry, looked up): as the sequence (P07550 whole entry) above

[10] = biological target: Beta-1 adrenergic receptor (Homo sapiens) (UniProt P08588); assay: Displacement of [125I]-Cyanopindolol from human beta1 adrenoceptor expressed in HEK293 cells after 90 mins by gamma counting analysis; assay type: cell-based
[11] = biological target: T1, Beta-2 adrenergic receptor; assay: Displacement of [125I]-Cyanopindolol from human beta2 adrenoceptor expressed in HEK293 cells after 90 mins by gamma counting analysis; assay type: cell-based
Target sequence in this assay (P07550 whole entry, looked up): as the sequence (P07550 whole entry) above

[12] = biological target: T1, Beta-2 adrenergic receptor; assay: Binding affinity to N-terminal FLAG-tagged C-terminal His-10-tagged human beta2 adrenoceptor expressed in insect Sf9 cells by surface plasmon resonance analysis in presence of dodecyl maltoside
Target sequence in this assay (P07550 whole entry, looked up): as the sequence (P07550 whole entry) above

[13] = biological target: T1, Beta-2 adrenergic receptor; assay: Binding affinity to N-terminal FLAG-tagged C-terminal His-10-tagged human beta2 adrenoceptor expressed in insect Sf9 cells by surface plasmon resonance analysis
Target sequence in this assay (P07550 whole entry): as above

[14] = biological target: T1, Beta-2 adrenergic receptor; conditions: Sf9
[15] = biological target: T1, Beta-2 adrenergic receptor; assay: Antagonist activity at human beta2 adrenoceptor containing C-terminus of V2 vasopressin receptor expressed in HEK293 cells assessed as inhibition of isoproterenol-induced beta arrestin recruitment at 100 uM after 15 to 18 hrs by luciferase reporter gene assay; assay type: functional, cell-based
[16] = biological target: T1, Beta-2 adrenergic receptor; assay: Antagonist activity at human beta2 adrenoceptor expressed in HEK293 cells assessed as inhibition of isoproterenol-induced cAMP production at 100 uM after 5 mins by luciferase reporter gene assay; assay type: functional, cell-based

Beta-1 adrenergic receptor (Homo sapiens), sequence (P08588 whole entry, looked up): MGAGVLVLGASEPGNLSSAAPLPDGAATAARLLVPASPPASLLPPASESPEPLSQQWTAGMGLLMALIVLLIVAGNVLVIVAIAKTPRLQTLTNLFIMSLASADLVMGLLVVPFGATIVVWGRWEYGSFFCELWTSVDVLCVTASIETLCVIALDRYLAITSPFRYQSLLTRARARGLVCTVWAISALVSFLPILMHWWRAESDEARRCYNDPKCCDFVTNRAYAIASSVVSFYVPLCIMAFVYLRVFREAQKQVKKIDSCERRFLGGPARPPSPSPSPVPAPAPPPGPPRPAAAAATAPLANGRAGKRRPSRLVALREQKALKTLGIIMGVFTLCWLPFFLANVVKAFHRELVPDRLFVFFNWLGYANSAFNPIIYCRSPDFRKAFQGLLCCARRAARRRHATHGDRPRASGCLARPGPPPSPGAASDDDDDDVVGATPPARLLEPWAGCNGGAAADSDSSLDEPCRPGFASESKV
Vasopressin V2 receptor (Homo sapiens), sequence (P30518 whole entry): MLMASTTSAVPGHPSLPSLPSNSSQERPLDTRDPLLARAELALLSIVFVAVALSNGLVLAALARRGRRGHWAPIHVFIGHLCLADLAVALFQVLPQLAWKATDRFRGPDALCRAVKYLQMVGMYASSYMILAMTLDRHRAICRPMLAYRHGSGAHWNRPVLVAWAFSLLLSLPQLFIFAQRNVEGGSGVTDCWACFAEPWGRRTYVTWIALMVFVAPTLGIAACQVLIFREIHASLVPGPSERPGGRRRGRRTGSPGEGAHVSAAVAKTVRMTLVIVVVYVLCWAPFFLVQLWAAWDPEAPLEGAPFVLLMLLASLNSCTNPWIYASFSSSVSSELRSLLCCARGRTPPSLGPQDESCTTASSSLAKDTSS

Structure (SMILES) | inhibition [2] | inhibition [3] | Activity [4] | Activity [5] | pKd [1] | pKd [13] | other results
Cc1ccc2nc(C(F)(F)F)cc(N3CCOCC3)c2c1 |  |  |  |  |  |  | Kd ([1]; sf9): Not Active
Clc1ccc2c(N3CCNCC3)ccnc2c1 | inactive | inactive | inactive | inactive | 7.12 | 7.08 | inhibition [6]: Active; inhibition [7]: Active; Activity [8]: inactive; Activity [9]: inactive; Kic [10]: 0.152 µM; Kic [11]: 0.191 µM; Activity [12]: Active; Ka [14]: 6.62 ×10⁵ /M/s
FC(F)(F)c1ccc2c(N3CCNCC3)ccnc2c1 |  |  |  |  | 5.10 |  | 
c1ccc2c(N3CCNCC3)ccnc2c1 |  |  |  |  | 6.46 |  | 
FC(F)(F)c1cc(N2CCNCC2)c2ccccc2n1 |  |  |  |  | 7.07 |  | 
Clc1cncc(Cl)c1N1CCNCC1 | inactive | inactive | inactive | inactive |  | 5.46 | inhibition [15]: Active; inhibition [16]: Active; Activity [8]: inactive; Activity [9]: inactive; Kic [10]: 12.9 µM; Kic [11]: 15 µM; Activity [12]: Active
Cc1cc(N2CCNCC2)c2ccccc2n1 | inactive | inactive | inactive | inactive | 7.14 | 7.03 | 
c1ccc2c(C3CCNCC3)c[nH]c2c1 | inactive | inactive | inactive | inactive |  | 4.65 | inhibition [15]: Active; inhibition [16]: Active; Activity [8]: inactive; Activity [9]: inactive; Kic [10]: 9.9 µM; Kic [11]: 14.1 µM; Activity [12]: Active
Cc1ccc2nc(C(F)(F)F)cc(N3CCN(C)CC3)c2c1 |  |  |  |  | 5.74 |  | 
Cc1ccc2nc(C(F)(F)F)cc(N3CCC(F)(F)CC3)c2c1 |  |  |  |  | 4.17 |  | 
c1cc(N2CCNCC2)ccn1 |  |  |  |  | 3.85 |  | 
